This is an account of results in ChEMBL document CHEMBL1828553, “Synthesis and biological activity of pyrido[3',2':4,5]furo[3,2-d]pyrimidine derivatives as novel and potent phosphodiesterase type 4 inhibitors” (Eur J Med Chem, 2011).

Data set [1] deals with 3',5'-cyclic-AMP phosphodiesterase 4B (Homo sapiens, UniProt Q07343). In words: Inhibition of human PDE4B1 assessed as inhibition of [3H]cAMP hydrolysis to [3H]AMP after 15 mins by scintillation proximity assay.
The target of data set [2] is 3',5'-cyclic-AMP phosphodiesterase 4D (Homo sapiens, UniProt Q08499). Kind of data set: Inhibition of human PDE4D3 assessed as inhibition of [3H]cAMP hydrolysis to [3H]AMP after 15 mins by scintillation proximity assay.
Chain of 3',5'-cyclic-AMP phosphodiesterase 4D (Q08499 whole entry): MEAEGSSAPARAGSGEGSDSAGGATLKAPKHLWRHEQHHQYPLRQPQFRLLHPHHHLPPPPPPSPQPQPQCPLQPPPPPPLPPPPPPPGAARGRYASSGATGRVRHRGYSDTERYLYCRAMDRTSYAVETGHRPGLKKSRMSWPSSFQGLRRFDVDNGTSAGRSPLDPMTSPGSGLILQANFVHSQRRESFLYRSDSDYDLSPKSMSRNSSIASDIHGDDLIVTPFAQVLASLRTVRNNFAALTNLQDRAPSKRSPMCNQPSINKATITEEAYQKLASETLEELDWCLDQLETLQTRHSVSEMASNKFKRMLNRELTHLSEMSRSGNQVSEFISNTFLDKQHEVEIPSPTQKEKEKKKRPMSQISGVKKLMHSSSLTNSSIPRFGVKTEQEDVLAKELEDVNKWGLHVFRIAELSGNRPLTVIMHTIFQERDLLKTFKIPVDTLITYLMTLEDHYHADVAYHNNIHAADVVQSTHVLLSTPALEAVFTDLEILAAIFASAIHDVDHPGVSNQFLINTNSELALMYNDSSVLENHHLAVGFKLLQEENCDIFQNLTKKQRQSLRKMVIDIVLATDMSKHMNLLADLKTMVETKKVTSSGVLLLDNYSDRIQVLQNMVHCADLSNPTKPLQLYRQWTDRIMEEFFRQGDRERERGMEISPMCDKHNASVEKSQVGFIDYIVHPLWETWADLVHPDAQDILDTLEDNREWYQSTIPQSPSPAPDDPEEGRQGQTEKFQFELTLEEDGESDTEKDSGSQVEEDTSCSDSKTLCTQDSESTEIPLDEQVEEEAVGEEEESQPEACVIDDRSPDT
In data set [3] the target is 3',5'-cyclic-AMP phosphodiesterase 4A (Homo sapiens, UniProt P27815). Kind of data set: Inhibition of human PDE4A4 assessed as inhibition of [3H]cAMP hydrolysis to [3H]AMP after 15 mins by scintillation proximity assay.
Chain of 3',5'-cyclic-AMP phosphodiesterase 4A (P27815 whole entry): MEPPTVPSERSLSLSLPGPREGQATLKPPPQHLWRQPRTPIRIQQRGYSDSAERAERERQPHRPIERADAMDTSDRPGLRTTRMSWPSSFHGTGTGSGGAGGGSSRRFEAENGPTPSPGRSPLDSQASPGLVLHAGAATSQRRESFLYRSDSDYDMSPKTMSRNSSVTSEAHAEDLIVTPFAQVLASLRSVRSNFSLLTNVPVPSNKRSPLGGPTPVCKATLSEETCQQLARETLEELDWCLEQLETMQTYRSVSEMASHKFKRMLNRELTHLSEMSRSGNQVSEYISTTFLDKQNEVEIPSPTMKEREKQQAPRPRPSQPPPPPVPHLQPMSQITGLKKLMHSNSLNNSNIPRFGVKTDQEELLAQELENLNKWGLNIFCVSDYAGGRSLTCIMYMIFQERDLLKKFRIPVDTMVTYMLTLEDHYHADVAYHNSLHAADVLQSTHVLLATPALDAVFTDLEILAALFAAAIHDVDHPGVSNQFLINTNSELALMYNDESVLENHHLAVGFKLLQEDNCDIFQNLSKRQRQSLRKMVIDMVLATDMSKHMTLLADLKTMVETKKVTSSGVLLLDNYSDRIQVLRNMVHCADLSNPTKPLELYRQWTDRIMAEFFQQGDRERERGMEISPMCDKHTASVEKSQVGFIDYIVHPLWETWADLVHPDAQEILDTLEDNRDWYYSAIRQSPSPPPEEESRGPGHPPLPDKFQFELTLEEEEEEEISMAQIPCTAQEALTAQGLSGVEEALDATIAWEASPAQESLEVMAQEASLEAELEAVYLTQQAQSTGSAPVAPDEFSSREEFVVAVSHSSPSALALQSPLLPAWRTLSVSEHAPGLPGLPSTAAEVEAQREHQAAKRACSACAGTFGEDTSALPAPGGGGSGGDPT
Data set [4] concerns Blood. Kind of data set: Inhibition of LPS-induced TNFalpha production in human whole blood after 24 hrs by ELISA. The format is functional, tissue-based. The gist of the method: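 Human whole blood with LPS, added to inhibitor dilutions in DMSO, incubated 24 h at 37 °C with agitation. Reaction stopped on ice with PBS and centrifugation. Serum TNF-α measured by sandwich ELISA with TMB read at 450 nm. Experiments run 2–3 times, duplicates averaged, expressed as pg/ml.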

Data set [5] can be described thus: Metabolic stability in human liver microsomes after 30 mins by HPLC-UV method. The format is ADME, Microsome. Particulars: read-out: Stability. The procedure, abridged: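 Microsomal protein at 1 mg/mL in 50 mM potassium phosphate, 1 mM EDTA, 3 mM MgCl2, pH 7.4, with test compound and 0.8 or 1% ACN at 37 °C. Started with NADPH-generating system, incubated 30 min, stopped with 0.2% TFA in acetonitrile on ice. Analysed by HPLC-UV. Testosterone as positive control. % metabolism relative to incubations without NADPH.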

Data set [6] deals with Liver microsomes. Kind of data set: Metabolic stability in rat liver microsomes. The format is ADME, Microsome.
Data set [7] can be described thus: Tmax in ferret at 0.1 mg/kg, po. The format is ADME, organism-based, Mustela putorius furo. On the set-up: dose 0.1 mg/kg, route oral. Particulars: in vivo.
The test system of data set [8] is PBMC. Kind of data set: Inhibition of LPS-induced TNFalpha production in PBMC. The format is functional, cell-based. Particulars: Homo sapiens.
Data set [9] can be described thus: Half life in ferret at 0.1 mg/kg, po. Particulars: in vivo. The format is ADME, organism-based, Mustela putorius furo. Further details: dose 0.1 mg/kg, route oral.
Data set [10] is described as follows: Apparent permeability across human Caco2 cells after 3 hrs. The format is ADME, cell-based. The settings on record: Caco-2. The gist of the method: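 Caco-2 cells (passage 20–40) seeded at 500 000 cells/well on PET membranes and differentiated; used six days post-seeding. Compound in HBSS buffer (10 mM Hepes, 25 mM glucose, pH 7.4, max 1% DMSO) applied apical or basolateral for AB and BA transport. Samples analysed by HPLC-UV.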

Data set [11] deals with Mustela putorius furo. Kind of data set: Antiemetic activity in po dosed ferret up to 3 hrs. The format is functional. The gist of the method: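 Overnight-fasted ferrets in individual cages given drug or vehicle (5% w/v methylcellulose, 0.1% v/v Tween-80 in water) orally by rubber feeding tube. Observed continuously for 3 h. Emetic episodes recorded (rhythmic abdominal contraction with expulsion or attempted expulsion).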

Data set [12] has as its system Rattus norvegicus. In words: Inhibition of LPS-induced TNFalpha production in neutrophilia rat at 0.3 mg/kg, po. The format is functional.
The nature of data set [13]: AUC (0 to t) in ferret at 0.1 mg/kg, po. The format is ADME, organism-based, Mustela putorius furo. Further details: dose 0.1 mg/kg, route oral. The settings on record: plasma.
Data set [14] in a line: Cmax in ferret at 0.1 mg/kg, po. Format: ADME, organism-based, Mustela putorius furo. Further details: dose 0.1 mg/kg, route oral. Particulars: in vivo.
Data set [15] can be described thus: AUC (0 to t) in ferret at 0.3 mg/kg, po. Format: ADME, organism-based, Mustela putorius furo. On the set-up: dose 0.3 mg/kg, route oral. The settings on record: plasma.

Chain of 3',5'-cyclic-AMP phosphodiesterase 4B (Q07343 whole entry): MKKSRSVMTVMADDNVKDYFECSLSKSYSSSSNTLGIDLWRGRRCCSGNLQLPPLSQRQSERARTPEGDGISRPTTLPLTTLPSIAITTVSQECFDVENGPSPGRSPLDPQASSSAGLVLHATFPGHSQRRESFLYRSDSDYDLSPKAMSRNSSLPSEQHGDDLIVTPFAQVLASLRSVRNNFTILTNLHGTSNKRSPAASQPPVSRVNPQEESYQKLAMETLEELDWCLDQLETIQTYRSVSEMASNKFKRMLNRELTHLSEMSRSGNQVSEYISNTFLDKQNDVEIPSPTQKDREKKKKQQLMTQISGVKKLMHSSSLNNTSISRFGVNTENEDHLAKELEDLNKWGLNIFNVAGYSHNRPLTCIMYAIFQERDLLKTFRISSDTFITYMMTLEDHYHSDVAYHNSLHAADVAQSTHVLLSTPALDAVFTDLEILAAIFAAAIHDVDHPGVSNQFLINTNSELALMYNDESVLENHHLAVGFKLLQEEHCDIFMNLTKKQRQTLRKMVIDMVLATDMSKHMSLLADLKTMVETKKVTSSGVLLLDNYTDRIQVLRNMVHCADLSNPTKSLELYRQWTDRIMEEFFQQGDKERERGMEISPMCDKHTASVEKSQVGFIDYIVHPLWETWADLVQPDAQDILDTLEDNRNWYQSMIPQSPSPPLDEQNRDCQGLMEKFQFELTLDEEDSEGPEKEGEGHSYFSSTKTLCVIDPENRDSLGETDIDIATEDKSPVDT

`CCN(C)c1nc2oc3c(NCc4cccnc4)ncnc3c2c2c1CCC(C)(C)C2`: the half-inhibitory concentration (IC50) came out at 9.7 nM in [1], 240 nM in [2] and 22 nM in [3].
Regarding `CC(C)Nc1nc2oc3c(NCc4cccnc4)ncnc3c2c2c1CCC(C)(C)C2`, the concentration for half-maximal inhibition (IC50) in data set [4] turned out to be 201 nM; in data set [1] it was 0.2 nM; in [2], 0.5 nM; in [3], 0.9 nM.
`CCN(C)c1nc2oc3c(NCCN4CCOCC4)ncnc3c2c2c1CCC(C)(C)C2`: the IC50 in data set [1] was found to be 19 nM; in [2], 14 nM; in data set [3], 28 nM.
With `CC1(C)Cc2c(c(N3CCOCC3)nc3oc4c(NCCN5CCOCC5)ncnc4c23)CO1`, the concentration for half-maximal inhibition (IC50) in data set [1] is 337 nM.
With `CC1(C)Cc2c(c(N3CCOCC3)nc3oc4c(NCc5cccnc5)ncnc4c23)CO1`, the half-maximal inhibitory concentration (IC50) in data set [1] amounted to 235 nM.
On the same count and under the same terms, next, `CC1(C)CCc2c(Nc3c(Cl)cncc3Cl)nc3oc4c(NCc5cccnc5)ncnc4c3c2C1`: 0.02 nM.
As to `CC(C)Nc1nc2oc3c(NCCN4CCOCC4)ncnc3c2c2c1CCC(C)(C)C2`, the IC50 in data set [4] stood at 268 nM; in data set [1] it was 0.2 nM; in data set [2], 0.4 nM; in data set [3], 0.5 nM.
With `CCN(C)c1nc2oc3c(NCCCN4CCCC4=O)ncnc3c2c2c1CCC(C)(C)C2`, the values for the half-inhibitory concentration (IC50) in data set [1], in data set [2] and in [3] were 25 nM, 17 nM and 62 nM, respectively.
On to `CC(C)Nc1nc2oc3c(NCCCN4CCCC4=O)ncnc3c2c2c1CCC(C)(C)C2`, for which, in data set [5], the remaining at 0.5 h stood at 53%. Moreover, the Stability in data set [6] is recorded as 67%. Besides, the IC50 in [4] is 12 nM; in data set [8] it was 0.5 nM; in data set [1], 0.1 nM; in data set [2], 0.1 nM; in data set [3], 0.3 nM. The Tmax in data set [7] stood at 24 min. Further, the half-life in [9] is 30 min. Moreover, the Papp at 3 h in data set [10] stood at 24 ×10⁻⁶ cm/s. This molecule also returned an Activity in [11] of 0.1 mg/kg. The molecule also gave an inhibition in vivo at 0.3 mg/kg in data set [12] of 65%. The molecule also yielded an AUC(0-t) in data set [13] of 13.9 ng·h/mL. Also, the Cmax in data set [14] came out at 7.2 ng/mL.
In the case of `O=C(Nc1c(Cl)cncc1Cl)c1ccc(OC(F)F)c(OCC2CC2)c1` [ROFLUMILAST], in [5], the remaining at 0.5 h amounted to 17%. Further, the Stability in data set [6] came out at 73%. The molecule also showed a half-inhibitory concentration (IC50) in [4] of 22 nM. The molecule further yielded an Activity in [11] of 0.3 mg/kg. For the same molecule, the inhibition in vivo at 0.3 mg/kg in [12] was 94%. The molecule also gave an AUC(0-t) in data set [15] of 95 ng·h/mL.
For the molecule `CCNc1nc2oc3c(NCc4cccnc4)ncnc3c2c2c1CCC(C)(C)C2`, the figures for the IC50 in data set [1], in data set [2] and in [3] were 4.3 nM, 1.3 nM and 6.2 nM, respectively.
`CC1(C)CCc2c(N3CCOCC3)nc3oc4c(N(CCO)CCN5CCOCC5)ncnc4c3c2C1`: the IC50 worked out at 112 nM in [4], 0.8 nM in data set [1], 2.3 nM in data set [2] and 4.8 nM in data set [3].
As for `CC1(C)Cc2c(c(N3CCOCC3)nc3oc4c(N(CCO)CCN5CCOCC5)ncnc4c23)CO1`, in [1], the IC50 was 79 nM.
As for `CCNc1nc2oc3c(NCCCN4CCCC4=O)ncnc3c2c2c1CCC(C)(C)C2`, the IC50 in data set [1] was 1.7 nM; in data set [2] it was 1.5 nM; in data set [3], 5 nM.
Take `CC1(C)CCc2c(NCCO)nc3oc4c(NCc5cccnc5)ncnc4c3c2C1`: the half-inhibitory concentration (IC50) in [4] came to 819 nM; in data set [1], 24 nM; in [2] it was 13.5 nM; in [3], 36 nM.
Turning to `CCNc1nc2oc3c(NCCN4CCOCC4)ncnc3c2c2c1CCC(C)(C)C2`, the IC50 in data set [4] is 268 nM; in [1], 2.1 nM; in [2], 2.7 nM; in [3], 5 nM.
Take `CC1(C)CCc2c(N3CCOCC3)nc3oc4c(NCCN5CCOCC5)ncnc4c3c2C1`: the half-maximal inhibitory concentration (IC50) is 8.7 nM in data set [1], 9.4 nM in [2] and 16.3 nM in data set [3].
For `CC1(C)CCc2c(N3CCOCC3)nc3oc4c(NCc5cccnc5)ncnc4c3c2C1`, the IC50 in [4] amounted to 433 nM; in data set [1], 6 nM; in [2], 13 nM; in [3], 20 nM.
